# Activity calls are given as the source filed them. No cut-off for these calls is given here.
# Legend:
# Aspergillus fumigatus [1] = assay: Antimicrobial activity against Aspergillus fumigatus ATCC 90906 by modified NCCLS method; format: functional, organism-based
# Candida albicans [2] = assay: Antimicrobial activity against Candida albicans ATCC 90028 by modified NCCLS method; format: functional, organism-based
# Cryptococcus neoformans = assay: Antimicrobial activity against Cryptococcus neoformans ATCC 90113 by modified NCCLS method; format: functional, organism-based
# [3] = tested on: Mycobacterium intracellulare; assay: Antimicrobial activity against Mycobacterium intracellular by Alamar blue assay; format: functional, organism-based
# Staphylococcus aureus [4] = assay: Antimicrobial activity against methicillin-resistant Staphylococcus aureus ATCC 43300 by modified NCCLS method; format: functional, organism-based
# Staphylococcus aureus [5] = assay: Antimicrobial activity against Staphylococcus aureus ATCC 29213 by modified NCCLS method; format: functional, organism-based
# Aspergillus fumigatus [6] = assay: Antimicrobial activity against Aspergillus fumigatus ATCC 90906 at 50 ug/mL by modified NCCLS method; format: functional, organism-based
# Candida albicans [7] = assay: Antifungal activity against Candida albicans ATCC 90028 at 50 ug/mL by modified NCCLS method; format: functional, organism-based
# [8] = tested on: Mycobacterium intracellulare; assay: Antimicrobial activity against Mycobacterium intracellular at 50 ug/mL by Alamar blue assay; format: functional
# Plasmodium falciparum [9] = assay: Antimalarial activity against chloroquine-resistant Plasmodium falciparum W2; format: functional, organism-based
# [10] = Selectivity index, ratio of IC50 for african green monkey (Cercopithecus aethiops) Vero cells to IC50 for chloroquine-sensitive Plasmodium falciparum D6; format: toxicity, cell-based; settings: read-out: Ratio IC50
# Summary of the method: (§1)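 Selectivity index calculated as IC50 in Vero cells divided by IC50 against P. falciparum.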
# Vero = assay: Cytotoxicity against african green monkey Vero cells at 4.7 ug/mL; format: cell-based; settings: chlorocebus sabaeus
# [11] = Selectivity index, ratio of IC50 for african green monkey (Cercopithecus aethiops) Vero cells to IC50 for chloroquine-sensitive Plasmodium falciparum W2; format: toxicity, cell-based; settings: read-out: Ratio IC50; summary of the method: as §1
# Leishmania donovani = assay: Antileishmanial activity against Leishmania donovani promastigotes after 72 hrs; format: functional, organism-based
# Plasmodium falciparum [12] = assay: Antimalarial activity against chloroquine-sensitive Plasmodium falciparum D6; format: functional, organism-based
SMILES,MIC (Aspergillus fumigatus [1]),MIC (Candida albicans [2]),IC50 [3],MIC [3],MBC (Staphylococcus aureus [4]),MIC (Staphylococcus aureus [4]),IC50 (Staphylococcus aureus [5]),Activity (Aspergillus fumigatus [6]),IC50 (Candida albicans [2]),IC50 (Staphylococcus aureus [4]),MBC (Staphylococcus aureus [5]),MIC (Staphylococcus aureus [5]),IC50 (Cryptococcus neoformans),IC50 (Plasmodium falciparum [9]),selectivity ratio [10],Activity (Vero),selectivity ratio [11],IC50 (Leishmania donovani),IC90 (Leishmania donovani),IC50 (Plasmodium falciparum [12]),other results
C[C@@H]1[C@H](O)[C@@H](C)/C=C/C=C/C=C/C=C/C=C/C=C/C=C/[C@H](O[C@@H]2O[C@H](C)[C@@H](O)[C@H](N)[C@@H]2O)C[C@@H]2O[C@](O)(C[C@@H](O)C[C@@H](O)[C@H](O)CC[C@@H](O)C[C@@H](O)CC(=O)O[C@H]1C)C[C@H](O)[C@H]2C(=O)O [AMPHOTERICIN B],1.25 µg/mL,0.31 µg/mL,–,–,–,–,–,–,–,–,–,–,–,–,–,–,–,–,–,–,MIC (Cryptococcus neoformans): 0.63 µg/mL
O=C(O)c1cn(C2CC2)c2cc(N3CCNCC3)c(F)cc2c1=O [CIPROFLOXACIN],–,–,0.45 µg/mL,0.63 µg/mL,0.31 µg/mL,0.31 µg/mL,0.15 µg/mL,–,–,–,–,–,–,–,–,–,–,–,–,–,–
C=C(C)[C@H]1CC[C@H](C)C[C@@H]1c1c(O)cc(/C=C/c2ccccc2)cc1O [MACHAERIDIOL A],12.5 µg/mL,50 µg/mL,7 µg/mL,12.5 µg/mL,3.13 µg/mL,1.56 µg/mL,1 µg/mL,inactive,3.5 µg/mL,1 µg/mL,3.13 µg/mL,1.56 µg/mL,15 µg/mL,–,–,–,–,–,–,–,Activity (Candida albicans [7]): inactive; MBC [8]: 50 µg/mL; Activity (Cryptococcus neoformans): inactive
C=C(C)[C@H]1CC[C@H](C)C[C@@H]1c1c(O)cc(/C=C/c2ccccc2O)cc1O [MACHAERIDIOL B],10 µg/mL,6.25 µg/mL,–,–,6.25 µg/mL,6.25 µg/mL,2.6 µg/mL,inactive,2 µg/mL,2 µg/mL,6.25 µg/mL,6.25 µg/mL,3.5 µg/mL,0.22 µg/mL,> 7.4,Non-toxic,> 22,0.9 µg/mL,8 µg/mL,0.64 µg/mL,Activity (Candida albicans [7]): inactive; Activity [3]: inactive
C=C(C)[C@H]1CC[C@H](C)C[C@@H]1c1c(O)cc(-c2cc3ccccc3o2)cc1O [MACHAERIDIOL C],–,–,10 µg/mL,25 µg/mL,12.5 µg/mL,6.25 µg/mL,3 µg/mL,–,45 µg/mL,3.5 µg/mL,12.5 µg/mL,6.25 µg/mL,25 µg/mL,2.5 µg/mL,> 1.4,Non-toxic,> 1.9,3 µg/mL,10 µg/mL,3.3 µg/mL,Activity (Aspergillus fumigatus [1]): inactive; Activity [8]: inactive
C[C@H]1CC[C@H]2[C@H](C1)c1c(O)cc(/C=C/c3ccccc3O)cc1OC2(C)C [MACHAERIOL C],100 µg/mL,–,20 µg/mL,–,12.5 µg/mL,1.56 µg/mL,0.65 µg/mL,inactive,20 µg/mL,0.7 µg/mL,6.25 µg/mL,1.56 µg/mL,40 µg/mL,3.7 µg/mL,1.6,Non-toxic,1.3,6 µg/mL,12 µg/mL,3 µg/mL,–
C[C@@H]1C[C@@H]2c3c(O)cc(-c4cc5ccccc5o4)cc3OC(C)(C)[C@H]2C[C@H]1O [MACHAERIOL D],–,–,–,–,–,–,25 µg/mL,–,–,30 µg/mL,–,50 µg/mL,–,–,–,–,–,–,–,–,Activity (Aspergillus fumigatus [1]): inactive; Activity (Candida albicans [2]): inactive; Activity [3]: inactive; Activity (Staphylococcus aureus [4]): inactive; Activity (Cryptococcus neoformans): inactive
N=C(N)c1ccc(OCCCCCOc2ccc(C(=N)N)cc2)cc1 [PENTAMIDINE],–,–,–,–,–,–,–,–,–,–,–,–,–,–,–,–,–,0.42 µg/mL,1.5 µg/mL,–,–

# — ChEMBL document CHEMBL1146533, “Antimicrobial and antiparasitic (+)-trans-hexahydrodibenzopyrans and analogues from Machaerium multiflorum” (J Nat Prod, 2003)
